Reference: ChEMBL document CHEMBL3817843, “Understanding Oxadiazolothiazinone Biological Properties: Negative Inotropic Activity versus Cytochrome P450-Mediated Metabolism” (J Med Chem, 2016)
pEC50, pIC50: −log10 of the molar value. Calls of active or inactive are those of the source. No cut-off for these calls is given here.

Legend:
[1] = tested on: Left cardiac atrium; experiment: Negative inotropic activity in potassium depolarized guinea pig left atrium assessed as EC50 for diltiazem at 10^-8 M preincubated for 30 mins followed by diltiazem addition; assay type: functional; conditions: Cavia porcellus
Outline: (§1)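 Guinea pig left atria driven at 1 Hz. Pretreated with compound at 0.01 μM, added 30 min before diltiazem, verapamil or nifedipine. Blocker concentration−response curves analysed by probit (Litchfield and Wilcoxon), n = 6−7. Data given as mean ±, Student's t test.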

[2] = tested on: Left cardiac atrium; experiment: Negative inotropic activity in potassium depolarized guinea pig left atrium assessed as reduction in developed tension at 10^-8 M preincubated for 30 mins followed by 0.5 uM nifedipine addition; assay type: functional, Cavia porcellus; design: scale not given: the % may be the effect or the level left
[3] = organism: Rattus norvegicus; experiment: Displacement of [3H]Isradipine from LTCC DHP site in Sprague-Dawley rat cardiomyocytes at 100 uM after 20 mins by liquid scintillation counting analysis; assay type: cell-based
Outline: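 Rat cardiomyocytes pooled from at least three animals, stored frozen at −80 °C, 0.15−0.2 mg protein/tube. Incubated in 50 mmol/L Tris-HCl with 1.2 mmol/L MgCl2, pH 7.4, at 37 °C for 20 min with 0.1 nM (+)-[3H]isradipine and unlabeled compound (1 nM to 0.1 mM). Nonspecific binding defined with 0.1 mM isradipine. Filtered through PEI-presoaked GF/B filters; scintillation counting; duplicates.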

[4] = tested on: Aorta; experiment: Inhibition of diltiazem-induced vasorelaxant activity in potassium depolarized guinea pig aorta assessed as relaxation of calcium-induced contraction at 10^-8 M preincubated for 30 mins followed by diltiazem addition; assay type: functional, tissue-based; conditions: Cavia porcellus
[5] = in vitro; conditions: human, liver microsomes
[6] = tested on: Aorta; experiment: Inhibition of diltiazem-induced vasorelaxant activity in potassium depolarized guinea pig aorta assessed as relaxation of calcium-induced contraction at 10^-6 M preincubated for 30 mins followed by diltiazem addition; assay type: functional, tissue-based; conditions: Cavia porcellus
Outline: (§2)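 K+-depolarized (80 mM) guinea pig aortic strips contracted with calcium. Compound at 1 μM added 30 min before diltiazem, verapamil or nifedipine. Response expressed as percent change from control. Data given as mean ±, Student's t test.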

[7] = tested on: Aorta; experiment: Inhibition of nifedipine-induced vasorelaxant activity in potassium depolarized guinea pig aorta assessed as relaxation of calcium-induced contraction at 10^-8 M preincubated for 30 mins followed by nifedipine addition; assay type: functional, tissue-based; conditions: Cavia porcellus
[8] = tested on: Aorta; experiment: Vasorelaxant activity in potassium depolarized guinea pig aorta assessed as IC50 for diltiazem at 10^-8 M preincubated for 30 mins followed diltiazem addition; assay type: functional, tissue-based; conditions: Cavia porcellus
[9] = tested on: Left cardiac atrium; experiment: Negative inotropic activity against potassium depolarized guinea pig left atrium assessed as decrease in nifedipine EC50 at 10^-8 M preincubated for 30 mins followed by nifedipine addition relative to control; assay type: functional, Cavia porcellus
Outline: (§3)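 Isolated guinea pig left atria, electrically driven at 1 Hz. The pretreatment agent (0.01 μM) was added to the bath 30 min before the L-type calcium channel blocker. Blocker concentration–response curves were then run to obtain the negative inotropic EC50, which was compared with the EC50 for the blocker alone. Data were compared by Student's t test.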

[10] = tested on: Left cardiac atrium; experiment: Negative inotropic activity in potassium depolarized guinea pig left atrium assessed as reduction in developed tension at 10^-8 M after 30 mins; assay type: functional; conditions: Cavia porcellus
[11] = tested on: Left cardiac atrium; experiment: Negative inotropic activity against potassium depolarized guinea pig left atrium assessed as decrease in diltiazem EC50 at 10^-8 M preincubated for 30 mins followed by diltiazem addition relative to control; assay type: functional, Cavia porcellus; outline: as §3
[12] = tested on: Left cardiac atrium; experiment: Negative inotropic activity in potassium depolarized guinea pig left atrium assessed as EC50 for nifedipine at 10^-8 M preincubated for 30 mins followed by nifedipine addition; assay type: functional; conditions: Cavia porcellus; outline: as §1
[13] = tested on: Aorta; experiment: Inhibition of verapamil-induced vasorelaxant activity in potassium depolarized guinea pig aorta assessed as relaxation of calcium-induced contraction at 10^-6 M preincubated for 30 mins followed by verapamil addition; assay type: functional, tissue-based; conditions: Cavia porcellus; outline: as §2
[14] = target: Cytochrome P450 2C9 (Homo sapiens, UniProt P11712); experiment: Inhibition of CYP2C9 in human liver microsomes using tolbutamide as substrate after 20 mins by LC-MS analysis
[15] = tested on: Left cardiac atrium; experiment: Negative inotropic activity in potassium depolarized guinea pig left atrium assessed as reduction in developed tension at 10^-8 M preincubated for 30 mins followed by 10^-6 M verapamil addition; assay type: functional, Cavia porcellus; design: scale not given: the % may be the effect or the level left
[16] = tested on: Left cardiac atrium; experiment: Potentiation of verapamil-induced negative inotropic activity in potassium depolarized guinea pig left atrium assessed as reduction in developed tension at 10^-8 M preincubated for 30 mins followed by verapamil addition; assay type: functional; conditions: Cavia porcellus; outline: as §1
[17] = target: Cytochrome P450 2D6 (Homo sapiens, UniProt P10635); experiment: Inhibition of CYP2D6 in human liver microsomes using dextromethorphan as substrate after 10 mins by LC-MS analysis
[18] = tested on: Aorta; experiment: Vasorelaxant activity in potassium depolarized guinea pig aorta assessed as inhibition of calcium-induced contraction at 10^-8 M preincubated for 30 mins followed by 50 uM diltiazem addition; assay type: functional, Cavia porcellus; design: scale not given: the % may be the effect or the level left
[19] = tested on: Aorta; experiment: Inhibition of nifedipine-induced vasorelaxant activity in potassium depolarized guinea pig aorta assessed as relaxation of calcium-induced contraction at 10^-6 M preincubated for 30 mins followed by nifedipine addition; assay type: functional, tissue-based; conditions: Cavia porcellus; outline: as §2
[20] = tested on: Aorta; experiment: Vasorelaxant activity in potassium depolarized guinea pig aorta assessed as relaxation of calcium-induced contraction at 10^-6 M after 30 mins; assay type: functional, tissue-based; conditions: Cavia porcellus
Outline: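 Guinea pig aortic strips depolarized with K+ (80 mM). Calcium-induced contraction measured; inhibition expressed as percent change from control, n = 3−5.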

[21] = tested on: Aorta; experiment: Vasorelaxant activity in potassium depolarized guinea pig aorta assessed as inhibition of calcium-induced contraction at 10^-8 M preincubated for 30 mins followed by 0.5 uM nifedipine addition; assay type: functional, Cavia porcellus; design: scale not given: the % may be the effect or the level left
[22] = tested on: Aorta; experiment: Vasorelaxant activity in potassium depolarized guinea pig aorta assessed as inhibition of calcium-induced contraction at 10^-8 M preincubated for 30 mins followed by 5 uM verapamil addition; assay type: functional, Cavia porcellus; design: scale not given: the % may be the effect or the level left
[23] = target: Cytochrome P450 2C19 (Homo sapiens, UniProt P33261); experiment: Inhibition of CYP2C19 in human liver microsomes using (S)-mephenytoin as substrate after 40 mins by LC-MS analysis
[24] = tested on: Left cardiac atrium; experiment: Potentiation of nifedipine-induced negative inotropic activity in potassium depolarized guinea pig left atrium assessed as reduction in developed tension at 10^-8 M preincubated for 30 mins followed by nifedipine addition; assay type: functional; conditions: Cavia porcellus; outline: as §1
[25] = target: Voltage-gated L-type calcium channel (Rattus norvegicus, UniProt P22002+Q02485+P27732); experiment: Displacement of [3H]Verapamil from LTCC PAA site in Sprague-Dawley rat cardiomyocytes after 60 mins by liquid scintillation counting analysis; assay type: cell-based
Outline: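 Frozen pooled cardiomyocytes (at least three animals) resuspended in 50 mmol/L Tris-HCl pH 7.4, 0.15−0.3 mg protein/tube, 25 °C for 60 min. [3H]verapamil 0.5 nM displaced by unlabeled compound (0.1 nM−0.1 mM). Nonspecific binding defined with 0.1 mM verapamil. GF/C filtration, two washes with 20 mmol/L Tris-HCl, liquid scintillation counting, duplicate measurements.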

[26] = tested on: Left cardiac atrium; experiment: Negative inotropic activity against potassium depolarized guinea pig left atrium assessed as decrease in verapamil EC50 at 10^-8 M preincubated for 30 mins followed by verapamil addition relative to control; assay type: functional, Cavia porcellus; outline: as §3
[27] = tested on: Left cardiac atrium; experiment: Negative inotropic activity in potassium depolarized guinea pig left atrium assessed as EC50 for verapamil at 10^-8 M preincubated for 30 mins followed by verapamil addition; assay type: functional; conditions: Cavia porcellus; outline: as §1
[28] = tested on: Aorta; experiment: Vasorelaxant activity in potassium depolarized guinea pig aorta assessed as inhibition of calcium-induced contraction at 10^-6 M preincubated for 30 mins followed by 50 uM diltiazem addition; assay type: functional, Cavia porcellus; design: scale not given: the % may be the effect or the level left; outline: as §2
[29] = tested on: Aorta; experiment: Vasorelaxant activity in potassium depolarized guinea pig aorta assessed as inhibition of calcium-induced contraction at 10^-6 M preincubated for 30 mins followed by 10^-5 M verapamil addition; assay type: functional, Cavia porcellus; design: scale not given: the % may be the effect or the level left; outline: as §2

Cytochrome P450 2C9, sequence (P11712 whole entry): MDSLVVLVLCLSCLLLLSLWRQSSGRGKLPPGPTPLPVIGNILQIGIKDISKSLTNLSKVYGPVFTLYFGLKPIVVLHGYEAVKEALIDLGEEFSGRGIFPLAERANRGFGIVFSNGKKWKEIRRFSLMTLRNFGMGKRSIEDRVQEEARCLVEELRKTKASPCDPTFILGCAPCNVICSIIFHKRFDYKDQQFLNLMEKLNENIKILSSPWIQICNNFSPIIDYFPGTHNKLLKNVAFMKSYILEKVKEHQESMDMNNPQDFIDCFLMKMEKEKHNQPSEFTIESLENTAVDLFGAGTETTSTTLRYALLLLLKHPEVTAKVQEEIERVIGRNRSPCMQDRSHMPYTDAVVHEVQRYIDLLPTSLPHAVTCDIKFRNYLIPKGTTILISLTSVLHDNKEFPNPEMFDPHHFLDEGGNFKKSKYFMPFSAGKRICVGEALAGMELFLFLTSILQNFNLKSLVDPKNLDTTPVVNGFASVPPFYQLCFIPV
Cytochrome P450 2D6, sequence (P10635 whole entry): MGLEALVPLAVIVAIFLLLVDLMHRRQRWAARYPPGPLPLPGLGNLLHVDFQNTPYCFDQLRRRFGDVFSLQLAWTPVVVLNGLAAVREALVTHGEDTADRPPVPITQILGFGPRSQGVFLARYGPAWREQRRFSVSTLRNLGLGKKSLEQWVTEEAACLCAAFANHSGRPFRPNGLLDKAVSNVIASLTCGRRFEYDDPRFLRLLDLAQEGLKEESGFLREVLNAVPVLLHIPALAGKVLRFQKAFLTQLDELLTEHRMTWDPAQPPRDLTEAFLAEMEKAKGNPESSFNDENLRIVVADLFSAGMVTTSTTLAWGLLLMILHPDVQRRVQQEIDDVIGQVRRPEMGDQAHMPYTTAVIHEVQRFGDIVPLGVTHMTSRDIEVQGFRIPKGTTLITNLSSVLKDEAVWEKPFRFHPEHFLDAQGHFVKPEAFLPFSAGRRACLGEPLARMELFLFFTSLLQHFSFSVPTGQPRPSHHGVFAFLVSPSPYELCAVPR
Cytochrome P450 2C19, sequence (P33261 whole entry): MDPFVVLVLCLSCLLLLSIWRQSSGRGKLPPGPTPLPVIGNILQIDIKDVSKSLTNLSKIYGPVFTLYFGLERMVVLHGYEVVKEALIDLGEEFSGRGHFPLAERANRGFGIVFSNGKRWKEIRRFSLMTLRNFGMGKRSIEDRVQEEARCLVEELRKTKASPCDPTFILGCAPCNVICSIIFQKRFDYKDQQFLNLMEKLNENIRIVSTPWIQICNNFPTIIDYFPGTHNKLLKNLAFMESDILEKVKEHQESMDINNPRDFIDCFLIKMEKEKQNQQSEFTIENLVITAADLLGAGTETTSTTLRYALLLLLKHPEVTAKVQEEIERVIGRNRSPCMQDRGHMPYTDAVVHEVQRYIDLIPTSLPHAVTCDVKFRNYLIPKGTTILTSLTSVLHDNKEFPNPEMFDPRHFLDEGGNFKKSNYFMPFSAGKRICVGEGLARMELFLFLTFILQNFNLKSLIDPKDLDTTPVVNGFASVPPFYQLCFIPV

CCOC1(c2ccc(Br)cc2)SC=C(C)n2c1noc2=O (stereo not given)
pEC50 [1]: 6.57
Activity [2]: 94%
inhibition [3]: 40%
inhibition [4]: inactive
microsomal CLint at 1 µM [5]: 53 µL/min/mg
inhibition [6]: Active
inhibition [7]: Active
pIC50 [8]: 6.33
fold change (FC) [9]: 11.8
Activity [10]: inactive
fold change (FC) [11]: 3.3
pEC50 [12]: 7.66
inhibition [13]: Active
pIC50 [14]: 4.74
Activity [15]: 95%
Activity [16]: Active
pIC50 [17]: 5.39
Activity [18]: 64%
inhibition [19]: Active
inhibition [20]: inactive
Activity [21]: 10%
Activity [22]: 20%
pIC50 [23]: 5.74
Activity [24]: Active
IC50 [25]: 18300 nM
inhibition (INH) ([25]; rat, 1 h): Dose-dependent effect
fold change (FC) [26]: 12
pEC50 [27]: 7.30
Activity [28]: 18%
Activity [29]: 36%
